# Source: ChEMBL document CHEMBL3745686 (Eur J Med Chem, 2016)
# Activity calls are given as the source filed them. The calls are words filed in the database; no cut-off is given here.
# How the values were obtained:
# [1] = molecular target: T1, P2Y purinoceptor 12 (Homo sapiens, UniProt Q9H244); assay: Agonist activity at human platelet P2Y12 receptor assessed as decrease in intra-platelet phosphorylated VASP by flow cytometric analysis
# [2] = Anti-aggregatory activity in human platelet rich plasma assessed as inhibition of 20 uM ADP-induced platelet aggregation preincubated for 15 mins by optical aggregometric analysis; format: functional, cell-free
# [3] = molecular target: T2, P2Y purinoceptor 1 (Homo sapiens, UniProt P47900); assay: Antagonist activity at human platelet P2Y1 receptor assessed as inhibition of ADP-induced increase in cytosolic calcium level by FLUO-4 staining based flow cytometric analysis; format: functional
# Summary of the method: (§1)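 Stimulus was extracellular Ca2+ uptake on 1 μM test compound (P2X1, scaled to 20 μM β,γ-CH2-ATP as 100%, selective P2Y1 inhibitor control), or 3 μM ADP (P2Y1 antagonism; omitted for agonism).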
# [4] = molecular target: T1, P2Y purinoceptor 12; assay: Antagonist activity at human platelet P2Y12 receptor assessed as inhibition of ADP-mediated decrease in intra-platelet phosphorylated VASP by flow cytometric analysis
# [5] = Anti-aggregatory activity in human platelet rich plasma assessed as inhibition of 20 uM ADP-induced platelet aggregation by optical aggregometric analysis; format: functional, cell-free
# [6] = tested on: Platelet; assay: Anti-aggregatory activity in human platelet rich plasma assessed as inhibition of ADP-induced platelet shape change; format: functional, cell-free
# [7] = molecular target: T2, P2Y purinoceptor 1; assay: Agonist activity at human platelet P2Y1 receptor assessed as increase in cytosolic calcium level by FLUO-4 staining based flow cytometric analysis; format: functional
# Summary of the method: as §1
# [8] = molecular target: T3, P2X purinoceptor 1 (Homo sapiens) (UniProt P51575); assay: Agonist activity at human platelet P2X1 receptor assessed as increase in cytosolic calcium level at 1 uM by […] staining based flow cytometric analysis relative to beta,gamma-CH2-ATP
# T3 sequence (whole entry): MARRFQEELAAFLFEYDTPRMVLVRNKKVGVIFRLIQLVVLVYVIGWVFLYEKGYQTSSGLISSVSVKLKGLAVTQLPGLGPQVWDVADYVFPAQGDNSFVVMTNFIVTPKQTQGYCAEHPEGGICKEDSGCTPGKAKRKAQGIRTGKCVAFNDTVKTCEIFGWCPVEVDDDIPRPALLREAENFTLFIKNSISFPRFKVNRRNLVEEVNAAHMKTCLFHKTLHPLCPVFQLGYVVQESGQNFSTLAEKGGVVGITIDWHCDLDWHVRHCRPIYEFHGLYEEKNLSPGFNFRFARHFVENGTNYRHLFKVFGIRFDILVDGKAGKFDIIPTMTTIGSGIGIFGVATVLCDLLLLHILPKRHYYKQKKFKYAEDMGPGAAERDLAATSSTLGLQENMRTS
# Summary of the method: as §1
# [9] = tested on: Plasma; assay: Drug level in rat plasma treated with P'1,P'4-di-(2 methylthio-5'-adenosine) P'1,P'4-dithio-P'2,P'3-chloromethylenetetraphosphate, sodium salt at 50 uM after 77 hrs by HPLC analysis; format: ADME, cell-free
# Summary of the method: (§2)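 Frozen pooled heparinised rat or human plasma, thawed and warmed 5 min at 37 °C, spiked to 50 μM final compound (from 10 mM saline stock), held at 37 °C up to 77 h; heat-denatured plasma as chemical control; aliquots quenched with MeCN, ultrafiltered, dried, redissolved in pH 8.5 phosphate/EDTA; isocratic RP-HPLC, 273 nm; metabolites confirmed by reference compounds and LCMS; peak areas internally normalised.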
# [10] = tested on: Plasma; assay: Drug level in human plasma treated with P'1,P'4-di-(2 methylthio-5'-adenosine) P'1,P'4-dithio-P'2,P'3-chloromethylenetetraphosphate, sodium salt at 50 uM after 77 hrs by HPLC analysis; format: ADME, cell-free
# Summary of the method: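 Pooled heparinized human plasma, prewarmed 5 min at 37 °C, was spiked to 50 μM final from a saline stock and incubated at 37 °C. Aliquots were MeCN-precipitated, ultrafiltered (10K), dried, reconstituted in phosphate/EDTA pH 8.5, and run on C18 HPLC (isocratic 20% methanol, 50 mM phosphate pH 8.4, 10 mM EDTA, UV 273 nm). Diastereomer peak areas were internally normalized, with heat-denatured plasma and blank controls.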
# [11] = tested on: Platelet; assay: Anti-aggregatory activity in human platelet rich plasma assessed as inhibition of 20 uM ADP-induced platelet aggregation at 100 nM preincubated for 15 mins followed by ADP addition measured every 11 secs for 6 mins by 96-well microplate method; format: functional, cell-free
# [12] = tested on: Platelet; assay: Anti-aggregatory activity in human platelet rich plasma assessed as inhibition of 20 uM ADP-induced platelet aggregation at 25 nM preincubated for 15 mins followed by ADP addition measured every 11 secs for 6 mins by 96-well microplate method; format: functional, cell-free
# [13] = molecular target: P2Y purinoceptor 2 (Homo sapiens) (UniProt P41231); assay: Effect on human P2Y2 receptor
# [14] = tested on: Platelet; assay: Anti-aggregatory activity in human platelet rich plasma assessed as inhibition of ADP-induced primary and secondary platelet aggregation preincubated for 15 mins followed by ADP addition and 10 secs shaking measured every 27 secs with 10 secs shaking by 96-well microplate method; format: functional, cell-free
# Summary of the method: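 PRP incubated with compound 15 min at 37 °C, aggregation started with 5 μM ADP and 10 s shaking; absorbance at 580 nm read every 27 s with 10 s shaking between reads; 100% set by platelet-poor plasma, 0% by PRP.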
# [15] = molecular target: P2Y purinoceptor 6 (Homo sapiens) (UniProt Q15077); assay: Effect on human P2Y6 receptor
# [16] = molecular target: P2Y purinoceptor 4 (Homo sapiens) (UniProt P51582); assay: Effect on human P2Y4 receptor
# [17] = Half life in human plasma at 0.7 uM; format: ADME, cell-free
# [18] = Half life in rat plasma; format: ADME, cell-free
# [19] = tested on: Platelet; assay: Ratio of IC50 for inhibition of 20 uM ADP-induced human platelet aggregation for inhibition of 20 uM ADP-induced human platelet aggregation preincubated for 15 mins; format: functional
# [20] = tested on: Plasma; assay: Drug metabolism in rat plasma assessed as MeSAdo formation at 50 uM after 77 hrs by HPLC analysis; format: ADME, cell-free
# Summary of the method: as §2
# [21] = tested on: Platelet; assay: Anti-aggregatory activity in ADP-induced human platelet rich plasma assessed as P-selectin expression at 10 nM preincubated for 30 mins followed by 100 fold dilution by fluorescence assay; format: functional
# Summary of the method: (§3)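 Human PRP from aspirin/NSAID-free donors in 3.2% citrate; platelets pre-incubated 30 min with 10 nM compound, then diluted 100-fold in platelet-poor plasma with or without 10 nM compound, stimulated with ADP; surface activated GPIIb-IIIa and P-selectin read as mean fluorescence intensity; means ± SEM of 3 experiments.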
# [22] = tested on: Plasma; assay: Drugmetabolism in human plasma assessed as MeSAMP(S) formation at 50 uM after 77 hrs by HPLC analysis; format: ADME, cell-free
# Summary of the method: as §2
# [23] = Anti-aggregatory activity in human platelet rich plasma assessed as inhibition of 20 uM ADP-induced P-selectin expression by fluorescence assay; format: functional, cell-free
# [24] = Chemical stability in heat denaturated plasma (unknown origin); format: ADME, cell-free
# Summary of the method: as §2
# [25] = Anti-aggregatory activity in human platelet rich plasma assessed as inhibition of 20 uM ADP-induced platelet surface activated GP2b-3a expression by fluorescence assay; format: functional, cell-free
# [26] = tested on: Plasma; assay: Half life in rat plasma at 50 uM measured at 1 to 4 hrs; format: ADME, cell-free
# [27] = tested on: Plasma; assay: Metabolic stability in rat plasma assessed as first order elimination rate constant at 50 uM measured at 1 to 4 hrs; format: ADME, cell-free
# [28] = tested on: Plasma; assay: Metabolic stability in fresh rat plasma assessed as compound degradation at 50 uM after 24 hrs by HPLC analysis; format: ADME, cell-free
# [29] = tested on: Plasma; assay: Drug metabolism in human plasma assessed as MeSAdo formation at 50 uM after 77 hrs by HPLC analysis; format: ADME, cell-free
# Summary of the method: as §2
# [30] = tested on: Plasma; assay: Drug metabolism in rat plasma assessed as MeSAMP(S) formation at 50 uM after 77 hrs by HPLC analysis; format: ADME, cell-free
# Summary of the method: as §2
# [31] = tested on: Platelet; assay: Anti-aggregatory activity in ADP-induced human platelet rich plasma assessed as platelet surface activated GP2b-3a expression at 10 nM preincubated for 30 mins followed by 100 fold dilution by fluorescence assay; format: functional
# Summary of the method: as §3
# [32] = tested on: Plasma; assay: Half life in human plasma at 50 uM measured at 1 to 4 hrs; format: ADME, cell-free
# [33] = tested on: Plasma; assay: Metabolic stability in human plasma assessed as first order elimination rate constant at 50 uM measured at 1 to 4 hrs; format: ADME, cell-free
# T1 sequence (Q9H244 whole entry): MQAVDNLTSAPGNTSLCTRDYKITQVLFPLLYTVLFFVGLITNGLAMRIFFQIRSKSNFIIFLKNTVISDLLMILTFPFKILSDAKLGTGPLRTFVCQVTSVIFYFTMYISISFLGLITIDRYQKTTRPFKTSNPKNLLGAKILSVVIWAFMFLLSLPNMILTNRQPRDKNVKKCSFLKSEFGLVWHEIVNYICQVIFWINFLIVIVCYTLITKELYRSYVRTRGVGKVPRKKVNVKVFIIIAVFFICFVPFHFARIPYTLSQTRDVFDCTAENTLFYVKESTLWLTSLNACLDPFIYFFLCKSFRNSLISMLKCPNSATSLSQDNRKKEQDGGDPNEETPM
# T2 sequence (P47900 whole entry): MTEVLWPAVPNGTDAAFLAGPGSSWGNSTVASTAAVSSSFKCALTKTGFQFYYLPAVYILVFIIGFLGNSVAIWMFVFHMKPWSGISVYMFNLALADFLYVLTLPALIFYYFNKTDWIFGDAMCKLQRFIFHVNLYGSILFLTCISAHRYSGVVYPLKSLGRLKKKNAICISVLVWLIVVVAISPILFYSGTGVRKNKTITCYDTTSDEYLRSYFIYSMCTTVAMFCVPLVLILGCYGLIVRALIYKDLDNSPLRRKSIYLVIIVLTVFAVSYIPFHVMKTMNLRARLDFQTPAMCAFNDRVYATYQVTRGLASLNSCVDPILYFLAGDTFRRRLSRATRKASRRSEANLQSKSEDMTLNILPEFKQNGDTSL
# Chain of P2Y purinoceptor 6 (Homo sapiens) (Q15077 whole entry): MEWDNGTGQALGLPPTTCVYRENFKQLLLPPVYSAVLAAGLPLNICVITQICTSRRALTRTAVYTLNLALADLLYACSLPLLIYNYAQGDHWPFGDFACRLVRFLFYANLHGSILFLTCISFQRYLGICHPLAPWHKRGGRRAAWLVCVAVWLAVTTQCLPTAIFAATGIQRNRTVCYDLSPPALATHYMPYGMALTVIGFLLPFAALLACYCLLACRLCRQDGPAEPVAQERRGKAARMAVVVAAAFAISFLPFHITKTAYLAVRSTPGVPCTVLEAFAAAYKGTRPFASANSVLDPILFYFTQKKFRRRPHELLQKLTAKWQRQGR
# Chain of P2Y purinoceptor 4 (Homo sapiens) (P51582 whole entry): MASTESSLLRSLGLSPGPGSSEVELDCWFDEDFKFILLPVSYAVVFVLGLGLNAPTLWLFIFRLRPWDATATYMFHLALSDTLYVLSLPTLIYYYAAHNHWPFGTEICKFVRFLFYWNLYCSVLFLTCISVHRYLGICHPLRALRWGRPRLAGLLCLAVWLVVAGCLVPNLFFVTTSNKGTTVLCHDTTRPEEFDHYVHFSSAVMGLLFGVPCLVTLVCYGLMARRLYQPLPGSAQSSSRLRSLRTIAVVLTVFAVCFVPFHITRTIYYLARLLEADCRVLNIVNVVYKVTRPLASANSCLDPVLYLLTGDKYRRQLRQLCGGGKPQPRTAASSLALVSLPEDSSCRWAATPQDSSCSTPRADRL
# Chain of P2Y purinoceptor 2 (Homo sapiens) (P41231 whole entry): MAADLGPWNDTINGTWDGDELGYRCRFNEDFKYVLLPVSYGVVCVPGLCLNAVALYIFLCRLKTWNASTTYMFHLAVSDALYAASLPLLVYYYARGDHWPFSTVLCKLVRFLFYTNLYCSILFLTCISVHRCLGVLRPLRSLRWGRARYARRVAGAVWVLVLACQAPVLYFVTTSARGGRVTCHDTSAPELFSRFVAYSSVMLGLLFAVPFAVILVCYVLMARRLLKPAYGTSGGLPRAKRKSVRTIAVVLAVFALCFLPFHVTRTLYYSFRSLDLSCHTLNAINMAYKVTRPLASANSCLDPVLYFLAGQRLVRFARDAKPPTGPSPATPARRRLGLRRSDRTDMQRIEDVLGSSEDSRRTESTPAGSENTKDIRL
structure (smiles),measurement,setting,value
Nc1nc(Br)nc2c1ncn2[C@@H]1O[C@H](COP(=O)(S)OP(=O)(O)C(Cl)P(=O)(O)OP(=O)(S)OC[C@H]2O[C@@H](n3cnc4c(N)nc(Br)nc43)[C@H](O)[C@@H]2O)[C@@H](O)[C@H]1O (mixture of isomers),Activity,[1],inactive
same,IC50,[2],4520 nM
same,IC50,[3],2240 nM
same,IC50,[4],340 nM
same,IC50,[5],6220 nM
same,inhibition,[6],Active
same,Activity,[7],inactive
same,Activity,[8],1.8%
CSc1nc(N)c2ncn([C@@H]3O[C@H](CO)[C@@H](O)[C@H]3O)c2n1,Drug metabolism,[9],metabolite_detected
same,Drug metabolism,[10],metabolite_detected
CSc1nc(N)c2ncn([C@@H]3O[C@H](COP(=O)(S)OP(=O)(O)C(Cl)P(=O)(O)OP(=O)(S)OC[C@H]4O[C@@H](n5cnc6c(N)nc(SC)nc65)[C@H](O)[C@@H]4O)[C@@H](O)[C@H]3O)c2n1 (mixture of isomers),Activity,[1],inactive
same,inhibition,[11],Active
same,inhibition,[12],Active
same,Activity,[13],inactive
same,inhibition,[14],Dose-dependent effect
same,inhibition,[6],Active
same,Activity,[7],inactive
same,Activity,[8],0.24%
same,Activity,[15],inactive
same,Activity,[16],inactive
Nc1ncnc2c1ncn2[C@@H]1O[C@H](COP(=O)(O)OP(=O)(O)OP(=O)(O)OP(=O)(O)OC[C@H]2O[C@@H](n3cnc4c(N)ncnc43)[C@H](O)[C@@H]2O)[C@@H](O)[C@H]1O [DIADENOSINE TETRAPHOSPHATE],half-life at 0.7 µM,[17],2 min
same,half-life,[18],2.99 min
same,Activity,[8],198%
CCSc1nc(N)c2ncn([C@@H]3O[C@H](COP(=O)([S-])OP(=O)([O-])C(Cl)P(=O)([O-])OP(=O)([S-])OC[C@H]4O[C@@H](n5cnc6c(N)nc(SCC)nc65)[C@H](O)[C@@H]4O)[C@@H](O)[C@H]3O)c2n1.[Na+].[Na+].[Na+].[Na+] (mixture of isomers),Activity,[1],inactive
same,IC50,[2],54.3 nM
same,IC50,[3],9600 nM
same,IC50,[4],140 nM
same,IC50,[5],3320 nM
same,inhibition,[6],Active
same,Activity,[7],inactive
same,Activity,[8],23.8%
same,Ratio IC50,[19],50
CSc1nc(N)c2ncn([C@@H]3O[C@H](COP(=O)([S-])OP(=O)([O-])C(Cl)P(=O)([O-])OP(=O)([S-])OC[C@H]4O[C@@H](n5cnc6c(N)nc(SC)nc65)[C@H](O)[C@@H]4O)[C@@H](O)[C@H]3O)c2n1.[Na+].[Na+].[Na+].[Na+] (mixture of isomers),Drug metabolism,[20],metabolite_detected
same,Activity,[21],80%
same,Stability,[22],Stable
same,IC50,[2],63.6 nM
same,IC50,[23],0.6 nM
same,IC50,[3],2150 nM
same,Stability,[24],Stable
same,IC50,[4],220 nM
same,IC50,[25],1.1 nM
same,IC50,[5],2560 nM
same,t1/2,[26],284 min
same,Kel,[27],0.147 h⁻¹
same,Stability,[28],Stable
same,Drug metabolism,[29],metabolite_detected
same,Drug metabolism,[30],metabolite_detected
same,Ratio IC50,[19],50
same,Activity,[31],80%
same,t1/2,[32],1880 min
same,Kel,[33],0.0221 h⁻¹
CSc1nc(N)c2ncn([C@@H]3O[C@H](COP(O)(O)=S)[C@@H](O)[C@H]3O)c2n1,Drug metabolism,[9],metabolite_detected
